Measurements: ChEMBL document CHEMBL5131563, “Accelerated Identification of Cell Active KRAS Inhibitory Macrocyclic Peptides using Mixture Libraries and Automated Ligand Identification System (ALIS) Technology” (J Med Chem, 2022)
Where a SMILES comes first, the peptide text is derived from it. Bridges are numbered along the chain shown (N, C = ends). [ ]: non-standard residue; d: D form. Pro(3R-Ph) = O=C(O)[C@H]1NCC[C@@H]1c1ccccc1; Bip = N[C@@H](Cc1ccc(-c2ccccc2)cc1)C(=O)O; Lys(N3) = [N-]=[N+]=NCCCC[C@H](N)C(=O)O

What was measured:
[1] = test system: HeLa; assay: Cell permeability in human HeLa cells transfected with NanoLuc-HaloTag vector incubated for 18 hrs followed by treated with NanoBret618-azide ligand by NanoClick assay; type: ADME, cell-based
[2] = test system: HeLa; assay: Cell permeability in human HeLa cells transfected with NanoLuc-HaloTag vector incubated for 4 hrs followed by treated with NanoBret618-azide ligand by NanoClick assay; type: ADME, cell-based
[3] = Stability in human HeLa cell homogenate assessed as half life by LC-MS/MS analysis; type: ADME, cell-based
Summary of the method: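 HeLa cells suspended at 1 × 10^6 cells/mL, probe-sonicated on ice until homogeneous, stored frozen at –20 °C. Peptides incubated with homogenate (1 × 10^6 cells/mL equivalent); peptide loss over time quantified by LC-MS/MS to derive t1/2.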

[4] = target: T1, GTPase KRas (Homo sapiens, UniProt P01116, G12D); assay: Inhibition of KRAS in human ASPC1 cells harboring KRAS G12D mutant assessed as inhibition of ERK phosphorylation incubated for 2 hrs by AlphaScreen-based […] assay; type: cell-based
Summary of the method: (§1)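 AsPC-1 cells (KRAS G12D) were seeded at 15 000 cells/well in phenol-red-free RPMI with 10% FBS and 25 mM HEPES, then incubated overnight at 37 °C and 5% CO2. Medium was switched to serum-free before dosing. Cells were given a dose–response titration for 2 or 18 h at 37 °C, washed and lysed with protease inhibitors. Phospho-ERK and total ERK were read by AlphaScreen SureFire multiplex, using the pERK/total ERK ratio. Curves were fit with a 4-parameter logistic.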

[5] = target: T1, GTPase KRas; assay: Inhibition of recombinant biotinylated KRAS G12D mutant (unknown origin) assessed as inhibition of SOS-catalyzed nucleotide exchange preincubated for 60 mins followed by addition of human SOS protein and unlabeled GTP and measured after 60 mins by TR-FRET analysis
Summary of the method: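 Biotinylated KRAS G12D was treated in EDTA buffer (1 h, RT), then loaded at 90 nM with 900 nM Bodipy-GDP and 15 nM Tb-streptavidin in Mg2+ buffer, HEPES pH 7.5 (6 h, RT). It was used at 1.5 nM assay solution with a 10-point, 3-fold DMSO compound series for 60 min at RT. A solution of 120 nM human SOS plus GTP was added for 60 min. The read-out was TR-FRET at 520/495 nm, normalized to DMSO and saturating-inhibitor controls, with a 4-parameter fit.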

[6] = target: T1, GTPase KRas; assay: Inhibition of KRAS in human ASPC1 cells harboring KRAS G12D mutant assessed as inhibition of ERK phosphorylation incubated for 18 hrs by AlphaScreen-based […] assay; type: cell-based; summary of the method: as §1

T1 sequence (P01116 whole entry G12D): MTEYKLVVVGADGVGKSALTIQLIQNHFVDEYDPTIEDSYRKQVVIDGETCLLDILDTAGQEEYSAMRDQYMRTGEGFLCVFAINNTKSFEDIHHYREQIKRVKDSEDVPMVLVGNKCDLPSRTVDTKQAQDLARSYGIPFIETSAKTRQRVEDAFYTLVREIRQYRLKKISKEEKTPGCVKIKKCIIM

Row | SMILES | EC50 [1] [µM] | EC50 [2] [µM] | half-life [3] [h] | IC50 [4] [µM] | IC50 [5] [µM] | IC50 [6] [µM]
1 | CC[C@H](C)[C@@H]1NC(=O)[C@H](Cc2ccc(-c3ccccc3)cc2)NC(=O)[C@H](CC(C)C)NC(=O)[C@@H]2[C@H](c3ccccc3)CCN2C(=O)[C@@H](NC(=O)[C@H](CCCNC(=N)N)NC(=O)[C@H](CCCNC(=N)N)NC(=O)[C@H](CCCCN=[N+]=[N-])NC(C)=O)CSSC[C@@H](C(=O)N[C@@H](CCCNC(=N)N)C(=O)N[C@@H](CCCNC(=N)N)C(N)=O)NC(=O)[C@H](C(C)C)NC(=O)[C@@H]2CCCN2C(=O)[C@H](CC(=O)O)NC(=O)[C@H](Cc2ccc(O)cc2)NC(=O)[C@H](CO)NC1=O | 0.199 | 7.32 | > 6.2 | 2.7 | < 0.001 | 19
2 | CC(=O)N[C@@H](CCCCN=[N+]=[N-])C(=O)N[C@@H](CCCNC(=N)N)C(=O)N[C@@H](CCCNC(=N)N)C(=O)N[C@H]1CSSC[C@@H](C(=O)N[C@@H](CCCNC(=N)N)C(=O)N[C@@H](CCCNC(=N)N)C(N)=O)NC(=O)[C@H](C(C)C)NC(=O)[C@@H]2CCCN2C(=O)[C@H](CC(=O)O)NC(=O)[C@H](Cc2ccc(O)cc2)NC(=O)[C@H](CO)NC(=O)[C@H](C)NC(=O)[C@H](Cc2ccc(-c3ccccc3)cc2)NC(=O)[C@H](CC(C)C)NC(=O)[C@@H]2[C@@H](c3ccccc3)CCN2C1=O (Ac-[Lys(N3)]RRC[Pro(3R-Ph)]L[Bip]ASYDPVCRR-NH2; disulfide 4-14) | 0.148 | 1.49 | > 6.2 | 6.2 | < 0.001 | 6.8
3 | CC[C@H](C)[C@@H]1NC(=O)[C@H](Cc2ccc(-c3ccccc3)cc2)NC(=O)[C@H](CC(C)C)NC(=O)[C@@H]2[C@@H](c3ccccc3)CCN2CC(=O)[C@@H](NC(=O)[C@H](CCCNC(=N)N)NC(=O)[C@H](CCCNC(=N)N)NC(C)=O)CSSC[C@@H](C(=O)N[C@@H](CCCNC(=N)N)C(=O)N[C@@H](CCCNC(=N)N)C(N)=O)NC(=O)[C@H](C(C)C)NC(=O)[C@@H]2CCCN2C(=O)[C@H](CC(=O)O)NC(=O)[C@H](Cc2ccc(O)cc2)NC(=O)[C@H](CO)NC1=O |  |  | > 6.2 | 3.3 | < 0.001 | 33
